The text below walks through data of publication PMC5429141 (Nature structural & molecular biology, 2016).

The target of one assay is wild-type EcTrmD (Escherichia coli, UniProt P0A873). It counts as biochemical, E. coli. The conditions noted are these: single turnover, 37 °C.
The test system of another assay is EcTrmD G55A. Kind of assay: Pre-steady-state methyl transfer kinetics, G55A mutant. The class given is biochemical, E. coli. The conditions noted are these: G55A relative to wild-type enzyme.
Another assay relates to EcTrmD G59A. The assay can be described thus: Pre-steady-state methyl transfer kinetics, G59A mutant. The class given is biochemical, E. coli. The conditions noted are these: G59A relative to wild-type enzyme.
The subject of a further assay is EcTrmD Y86A. Kind of assay: Pre-steady-state methyl transfer kinetics, Y86A mutant. It counts as biochemical, E. coli. As to conditions: Y86A relative to wild-type enzyme.
In another assay the test system is EcTrmD P89A. The assay can be described thus: Pre-steady-state methyl transfer kinetics, P89A mutant. The class given is biochemical, E. coli. As to conditions: P89A relative to wild-type enzyme.
In a further assay the test system is EcTrmD Q90A. Kind of assay: Pre-steady-state methyl transfer kinetics, Q90A mutant. It counts as biochemical, E. coli. As to conditions: Q90A relative to wild-type enzyme.
The subject of another assay is EcTrmD P89W. The assay can be described thus: Pre-steady-state methyl transfer kinetics, P89W mutant. The class given is biochemical, E. coli. As to conditions: P89W relative to wild-type enzyme.
The subject of another assay is EcTrmD Y115A. Kind of assay: Pre-steady-state methyl transfer kinetics, Y115A mutant. The class given is biochemical, E. coli. As to conditions: Y115A relative to wild-type enzyme.
The next assay deals with EcTrmD E116A. Kind of assay: Pre-steady-state methyl transfer kinetics, E116A mutant. The class given is biochemical, E. coli. The conditions noted are these: E116A relative to wild-type enzyme.
The test system of another assay is EcTrmD Y115F. Kind of assay: Pre-steady-state methyl transfer kinetics, Y115F mutant. It counts as biochemical, E. coli. The conditions noted are these: Y115F relative to wild-type enzyme.
The test system of a further assay is EcTrmD G134A. Kind of assay: Pre-steady-state methyl transfer kinetics, G134A mutant. The class given is biochemical, E. coli. The conditions noted are these: G134A relative to wild-type enzyme.
The test system of a further assay is EcTrmD Y136A. Kind of assay: Pre-steady-state methyl transfer kinetics, Y136A mutant. The class given is biochemical, E. coli. As to conditions: Y136A relative to wild-type enzyme.
A further assay deals with EcTrmD G141A. The assay can be described thus: Pre-steady-state methyl transfer kinetics, G141A mutant. The class given is biochemical, E. coli. The conditions noted are these: G141A relative to wild-type enzyme.
For a further assay, the system named is EcTrmD S170*A. The assay can be described thus: Pre-steady-state methyl transfer kinetics, S170*A mutant. It counts as biochemical, E. coli. As to conditions: S170*A relative to wild-type enzyme.
For another assay, the system named is EcTrmD D177*A. The assay can be described thus: Pre-steady-state methyl transfer kinetics, D177*A mutant. The class given is biochemical, E. coli. The conditions noted are these: D177*A relative to wild-type enzyme.
The next assay has as its system EcTrmD H180*A. Kind of assay: Pre-steady-state methyl transfer kinetics, H180*A mutant. The class given is biochemical, E. coli. As to conditions: H180*A relative to wild-type enzyme.
The subject of the next assay is EcTrmD R154A. The assay can be described thus: Pre-steady-state methyl transfer kinetics, R154A mutant. The class given is biochemical, E. coli. The conditions noted are these: R154A relative to wild-type enzyme.
A further assay has as its system EcTrmD D169*A. Kind of assay: Pre-steady-state methyl transfer kinetics, D169*A mutant. The class given is biochemical, E. coli. As to conditions: D169*A relative to wild-type enzyme.
The target of another assay is wild-type TrmD dimer (Escherichia coli, UniProt P0A873). The assay can be described thus: Fluorescence titration. It counts as binding, E. coli. The conditions noted are these: wild-type enzyme; room temperature; pH 8.0. The procedure, abridged:
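His-tagged enzyme expressed in E. coli SG13009 and purified by cobalt-affinity and MonoQ ion-exchange chromatography. Concentration was measured by Bradford against BSA and corrected for active dimer fraction. Increasing AdoMet was added to the dimer, and intrinsic Trp fluorescence quenching was followed with excitation at 295 nm and emission at 304–400 nm.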

The target in a further assay is TrmD Y115A dimer (Escherichia coli, UniProt P0A873, Y115A). The class given is binding, E. coli. As to conditions: Y115 mutant; room temperature; pH 8.0.
TrmD Y115A dimer, sequence (P0A873 whole entry Y115A): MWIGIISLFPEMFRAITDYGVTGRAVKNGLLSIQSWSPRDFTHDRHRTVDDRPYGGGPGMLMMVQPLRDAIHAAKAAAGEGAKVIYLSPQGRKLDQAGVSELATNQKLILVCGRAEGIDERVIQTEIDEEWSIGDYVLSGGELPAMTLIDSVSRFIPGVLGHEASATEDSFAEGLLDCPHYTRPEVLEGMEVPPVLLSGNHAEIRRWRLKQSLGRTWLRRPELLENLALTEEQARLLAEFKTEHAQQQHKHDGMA

wild-type TrmD dimer, sequence (P0A873 whole entry): as the sequence (P0A873 whole entry Y115A) above, with A115Y counted along it
wild-type EcTrmD, sequence (P0A873 whole entry): as the sequence (P0A873 whole entry Y115A) above, with A115Y counted along it

As for `C[S+](CC[C@H](N)C(=O)[O-])C[C@H]1O[C@@H](n2cnc3c(N)ncnc32)[C@H](O)[C@@H]1O` (some centres unmarked) [AdoMet, S-adenosyl methionine], the “kchem from enzyme titration of AdoMet” value on wild-type EcTrmD came out at 0.113 ± 0.003 s⁻¹. Further, the “fold-change in Kd (AdoMet), effect on AdoMet binding” value in the assay with EcTrmD G55A is recorded as 12.8 fold; with EcTrmD G59A it was 3.2 fold; in the assay on EcTrmD Y86A, 2.8 fold; in the assay with EcTrmD P89A it was 2.6 fold; with EcTrmD Q90A it was 1.2 fold; in the assay on EcTrmD P89W it was 23 fold. Also, the “fold-change in Kd (AdoMet), effect on AdoMet binding” value in the assay on EcTrmD Y115A worked out at 6.3 fold; in the assay with EcTrmD E116A it was 6.0 fold; with EcTrmD Y115F, 8.0 fold. The “fold-change in Kd (AdoMet), decrease in AdoMet binding” value stood at 19.0 fold in the assay on EcTrmD G134A; 8.4 fold in the assay on EcTrmD Y136A; 32.2 fold with EcTrmD G141A; 2.6 fold in the assay with EcTrmD S170*A; 9.0 fold with EcTrmD D177*A; 4.4 fold with EcTrmD H180*A. Moreover, the “effect on AdoMet binding” value in the assay with EcTrmD R154A and with EcTrmD D169*A was “neither had an effect” in each case. Besides, the “binding stoichiometry of AdoMet per dimer” value at wild-type TrmD dimer and at TrmD Y115A dimer was “two molecules of AdoMet per dimer” each time.
